Screens: PubChem, The Scripps Research Institute Molecular Screening Center
Only some compounds are listed: those with a hit (about 2.3% of all), similar ones and a draw of the others.
PLC-gamma1 inh – blocks human PLC-gamma1 enzyme activity; P19174; purified PLC-gamma1, fluorogenic substrate, fluorescence; inhibition, % at 12.2 µM; 370,000 tested, 0.84% active; in the data active = inhibition above about 9.5%
TbMetRS inhib – blocks T. brucei methionyl-tRNA synthetase activity; 360,000 tested, 0.4% active; inhibition, % at 11.9 µM; AID 624268; purified T. brucei MetRS, ATP depletion, Kinase-Glo luminescence;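 active = inhibition above a per-plate cutoff of the control wells' mean inhibition plus 3 SD, cut at about 5.5% in these data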
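Material: parasite MetRS enzyme / Replication: singlicate, one well per compound / Signal: luminescence of leftover ATP / Schedule: 2 h aminoacylation at 25 °C after 15 min preincubation / Medium: HEPES-MgCl2-KCl buffer plus DTT, spermine, BSA, pyrophosphatase / Doses: 11.9 µM single point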
PLCb3 inh – inhibitors of human phospholipase C beta3. Q01970. Purified PLC-beta3, fluorogenic substrate, fluorescence. inhibition, % at 12.2 µM. 370,000 tested, 0.18% active. AID 720704; in the data active = inhibition above about 11%
ADAM10 inh – inhibits human ADAM10; AID 720582; 370,000 tested, 0.62% active; recombinant ADAM10, EDANS/DABCYL FRET peptide cleavage, 3 h; inhibition, % at 7 µM;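 active = inhibition above a per-campaign cutoff equal to the mean of compounds falling between control-based bounds plus 3 SD, cut at about 20% in these data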
Target sequence (O14672 214-748 limits assumed): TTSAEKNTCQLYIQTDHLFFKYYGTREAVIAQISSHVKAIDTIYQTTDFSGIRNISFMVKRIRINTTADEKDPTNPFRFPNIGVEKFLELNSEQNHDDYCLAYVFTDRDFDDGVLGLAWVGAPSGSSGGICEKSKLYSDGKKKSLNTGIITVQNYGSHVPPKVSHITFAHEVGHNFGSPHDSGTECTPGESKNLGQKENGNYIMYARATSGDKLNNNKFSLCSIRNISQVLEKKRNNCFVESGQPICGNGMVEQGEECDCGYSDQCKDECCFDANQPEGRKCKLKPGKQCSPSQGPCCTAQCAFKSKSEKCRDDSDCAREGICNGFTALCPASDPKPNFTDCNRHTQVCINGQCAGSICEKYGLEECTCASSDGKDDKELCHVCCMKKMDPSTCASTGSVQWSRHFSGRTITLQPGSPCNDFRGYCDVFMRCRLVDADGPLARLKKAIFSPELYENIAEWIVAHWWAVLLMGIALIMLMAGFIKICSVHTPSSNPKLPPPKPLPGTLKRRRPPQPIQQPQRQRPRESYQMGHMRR
ADAM17 inh – ADAM17 inhibition, QFRET primary screen; recombinant ADAM17, EDANS/DABCYL FRET peptide cleavage; inhibition, % at 6.95 µM; 370,000 tested, 0.83% active;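 active = inhibition above the mean of compounds lying between control limits plus 3 SD, set per campaign, cut at about 8.5% in these data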
ADAM10 ctr – counter-screen for ADAM17 exosite inhibitors: inhibitors of human ADAM10; inhibition, % at 6.95 µM; recombinant ADAM10, EDANS/DABCYL FRET peptide cleavage, 3 h; 2,900 tested, 47% active; shares compounds with ADAM17 inh;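 active = mean inhibition over the triplicate runs exceeds the activity threshold set in the earlier primary screen, cut at about 20% in these data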
ADAM17 confirm – confirmation of inhibitors of human ADAM17 | inhibition, % at 6.95 µM | recombinant ADAM17, EDANS/DABCYL QFRET peptide cleavage | 2,900 tested, 65% active | AID 743257 | shares compounds with ADAM17 inh;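 active = mean inhibition across replicates above the hit cutoff set in the primary screen, cut at about 8.5% in these data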
Of the large screens only hits and unclear results are named; the others gave an inactive call (follow-up assays come after a bar, where shown).

CN(Cc1ccc(F)cc1)C(=O)c1cccc(OCc2ccccc2)c1	ADAM17 inh 8.7 | ADAM10 ctr inactive | ADAM17 confirm 12
COc1ccccc1-c1nc2n(n1)C(c1ccccc1Cl)C(C(N)=O)=C(C)N2 (configuration not stated)	none
Cc1ccc(Cl)c(NC(=O)COC(=O)CNS(=O)(=O)/C=C/c2ccccc2)c1Cl	ADAM17 inh 9.1 | ADAM10 ctr inactive | ADAM17 confirm inactive
CCOC(=O)[C@]12CCCCC/C=C\1N(CCc1ccc(Cl)cc1)C(=O)[C@H]2CC(=O)NCc1cccs1	none (no result: TbMetRS inhib)
Cc1ccc(NC(=O)N(Cc2cc3cc(C)cc(C)c3[nH]c2=O)CC2COCCO2)cc1 (configuration not stated)	none
CCc1nc(SCc2ccc(OCC(C)C)cc2)n[nH]1	ADAM10 inh 19.9, ADAM17 inh 10.3 | ADAM10 ctr inactive | ADAM17 confirm inactive
NC(=O)[C@H]1CC2(CC(c3cccc(NC(=O)COc4ccc(Cl)cc4)c3)=NO2)CN1C(=O)c1ccccc1C(=O)c1ccccc1 (some centres not stated)	ADAM17 inh 8.7 | ADAM10 ctr 24 | ADAM17 confirm 15
Cc1cccc(OCCC(=O)Nc2ccc(C)c(S(=O)(=O)N3CCCCC3)c2)c1	ADAM10 inh 25.9, ADAM17 inh 13.7 | ADAM10 ctr 36.3 | ADAM17 confirm 18.3
Cc1ccccc1-n1c(C)nnc1SCC(=O)N1CCc2ccccc2C1	none
CC(C)=CCc1cc([C@@H]2COc3c(ccc4c3C=CC(C)(C)O4)C2)c(O)cc1O	ADAM17 inh 12.6 | ADAM10 ctr inactive | ADAM17 confirm inactive
COc1cc(C(C(=O)NC2CCCCC2)N(C(=O)Cc2c[nH]c3ccccc23)c2ccccc2C)cc(OC)c1OC (configuration not stated)	ADAM17 inh 9.5 | ADAM10 ctr 28.4 | ADAM17 confirm 16.2
CCN(CC)S(=O)(=O)c1ccc(NC(=O)c2cccs2)cc1	none
COc1ccc(CC(=O)N[C@@H]2c3cc(OC)c(OC)cc3C[C@H]2O)cc1	none
CCN(CC)S(=O)(=O)c1cccc(C(=O)Nc2cc(C)on2)c1	none
CN(C(=O)COC(=O)c1ccccc1SCC(=O)N1CCCC1)C1CCS(=O)(=O)C1 (configuration not stated)	ADAM17 inh 9.0 | ADAM10 ctr inactive | ADAM17 confirm inactive
COC(=O)c1ccc(CCc2cc(O)c(Br)cc2O)cc1	ADAM17 inh 8.9 | ADAM10 ctr inactive | ADAM17 confirm inactive
COC(=O)C1(C(=O)OC)NOC2C(=O)N(N(C)c3ncc(C(F)(F)F)cc3Cl)C(=O)C21 (configuration not stated)	none
COC(=O)C1=C(C)N(Cc2ccc(Br)cc2)C(=S)NC1c1ccc(F)cc1 (configuration not stated)	ADAM17 inh 9.3 (no result: TbMetRS inhib) | ADAM10 ctr inactive | ADAM17 confirm 12
O=C1NN=C(c2ccccc2)C1Cc1ccccc1 (configuration not stated)	none
CCCCCC(=O)N1CC2(CC(c3cccc(NC(=O)CC(c4ccccc4)c4ccccc4)c3)=NO2)C[C@@H]1C(N)=O (some centres not stated)	ADAM17 inh 9.6 | ADAM10 ctr 29 | ADAM17 confirm 18
COc1ccc(S(=O)(=O)Nc2ccc3c(c2)C(=O)N([C@H](C)CO)C[C@H](C)[C@@H](CN(C)C(=O)Nc2ccc(C(F)(F)F)cc2)OCCCC[C@H](C)O3)cc1	ADAM17 inh 10 | ADAM10 ctr 39 | ADAM17 confirm 21
COC(=O)C[C@@H]1CC[C@@H]2[C@H](COc3ccc(NC(=O)Nc4c(C)noc4C)cc3C(=O)N2C)O1	none (no result: TbMetRS inhib)
O=C(CSc1nc(-c2ccccc2)cc(=O)[nH]1)NCc1ccc2c(c1)OCO2	none
O=C(Nc1cccc(F)c1)Nc1ccc2c(c1)OCO2	ADAM17 inh 10 | ADAM10 ctr inactive | ADAM17 confirm inactive
C/C=C/c1cccc(-c2nc(C(=O)N3CCCCC3)cc3c2[C@@H](CCO)N(C(=O)NC(C)C)C3)c1	none
COc1cc(C(=O)NC(=S)NNC(=O)c2cnccn2)cc(OC)c1OC	ADAM17 inh 11 | ADAM10 ctr inactive | ADAM17 confirm inactive
CCOC(=O)[C@]12CCCCC/C=C\1N(CCc1ccc(Cl)cc1)C(=O)[C@H]2CC(=O)NCCc1ccccc1OC	none (no result: TbMetRS inhib)
O=C1N[C@H](Cc2ccccc2)COC(=O)[C@H](Cc2ccc(F)cc2)CC/C=C/C[C@H]1CC(=O)N(CCO)Cc1ccccc1	ADAM17 inh 8.7 | ADAM10 ctr 21 | ADAM17 confirm 11
COc1ccc(C(=O)COC(=O)C(CCCCN2C(=O)C3C4C=CC(C4)C3C2=O)N2C(=O)C3C4C=CC(C4)C3C2=O)cc1 (configuration not stated)	ADAM17 inh 9.3 | ADAM10 ctr inactive | ADAM17 confirm inactive
O=C(N=C1N(Cc2ccccc2)C[C@]2(C=C3CCCCC3n3c(=O)n(-c4ccccc4)c(=O)n32)N1C(=O)OCc1ccccc1)c1ccccc1 (some centres not stated)	none (no result: TbMetRS inhib)
CC(C)(C)NC(=O)NC(=O)COC(=O)CCCc1c[nH]c2ccccc12	ADAM17 inh 11.5 | ADAM10 ctr inactive | ADAM17 confirm inactive
Cc1c(/C=N/Nc2nc3ccccc3[nH]2)c2ccccc2n1C	none
Oc1ccccc1CN1CCCC(N2CCN(c3cccc(C(F)(F)F)c3)CC2)C1 (configuration not stated)	ADAM17 inh 9.0 | ADAM10 ctr 24 | ADAM17 confirm 19
Cc1onc(-c2ccccc2Cl)c1C(=O)NC(=S)Nc1ccc(C(C)(C)C)cc1	none
C/C(=N\NC(=O)c1c(Br)c(C)nn1C)c1ccc(NC(=O)C(C)Oc2ccc(Cl)cc2C)cc1 (configuration not stated)	ADAM17 inh 9.1 | ADAM10 ctr inactive | ADAM17 confirm inactive
O=C(O)CCC(=O)NNC(=O)CCC1CCCCC1	none
CCN(CC)CCNC(=O)CCc1c(C)nc2c(c(C)nn2-c2ccc(C)c(C)c2)c1C	none
